Results published in paper PMC11319731 (Nature Communications, 2024).

Key:
[1] = test system: PD-L2, B7H3 (CD276), B7H4, Vista; assay: Western blot of other PD-L1 family proteins in HCT116; assay type: cell-based; conditions: 5μM Arg6-MPHP, HCT116, WB
PD-L1 in HCT116 cells = PD-L1 in HCT116 cells (Homo sapiens, UniProt Q9NZQ7); assay: Immunofluorescence; assay type: cell-based; conditions: HCT116, incubation for 10 h, LSCM
Method in brief: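 HCT116 colon cancer cells were exposed to test peptide carrying an N-terminal Arg6 cell-penetrating hexamer, or to an Arg6-tagged random-sequence control peptide. PD-L1 was labelled with red dye and HSC70 or LAMP2 with green dye, and cells were imaged by laser scanning confocal microscopy (10 h incubation stated for the HSC70 pairing). Intensity profiles were plotted along a line, with colocalization given as Pearson's R.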

PD-L1 in HCT116 cells, sequence (Q9NZQ7 19-290): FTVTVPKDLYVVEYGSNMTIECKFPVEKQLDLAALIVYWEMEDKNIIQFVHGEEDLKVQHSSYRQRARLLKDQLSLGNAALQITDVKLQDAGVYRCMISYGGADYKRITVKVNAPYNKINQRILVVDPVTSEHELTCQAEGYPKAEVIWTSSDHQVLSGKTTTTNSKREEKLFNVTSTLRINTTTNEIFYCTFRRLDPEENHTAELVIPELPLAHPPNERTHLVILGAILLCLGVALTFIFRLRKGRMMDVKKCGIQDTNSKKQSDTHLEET

SMILES: C[C@H](O)[C@@H](NC(=O)[C@H]1CCCN1C(=O)[C@@H](CCCCN)NC(=O)[C@@H](CO)NC(=O)[C@@H](Cc1ccc(O)cc1)NC(=O)[C@@H](CC(N)=O)NC(=O)CCOCCOCCOCCNC(=O)[C@H](CCC(N)=O)NC(=O)[C@H](CCCNC(=N)N)NC(=O)[C@H](Cc1ccccc1)NC(=O)[C@H](CCC(=O)O)NC(=O)[C@H](CCCCN)NC(=O)[C@H](CS)NC(=O)[C@H](CCCNC(=N)N)NC(=O)[C@H](CCCNC(=N)N)NC(=O)[C@H](CCCNC(=N)N)NC(=O)[C@H](CCCNC(=N)N)NC(=O)[C@H](CCCNC(=N)N)NC(=O)[C@@H](N)CCCNC(=N)N)C(=O)N[C@H](CC(=O)O)C(=O)N[C@H](CCCNC(=N)N)C(=O)N[C@H](CCC(N)=O)C(=O)N[C@H](Cc1ccc(O)cc1)C(=O)N[C@H](Cc1c[nH]cn1)C(=O)N[C@H](Cc1ccccc1)C(=O)O [Arg6-MPHP]
- impact on other PD-L1 family proteins (PD-L2, B7H3 (CD276), B7H4, Vista) [1]: negligible
- colocalization of PD-L1 and HSC70 (PD-L1 in HCT116 cells): conspicuous colocalization
